High-throughput results (PubChem BioAssay)
The list is not random: actives were taken first. Their share in the collection is about 3.4%.
p97 ATPase inh: inhibitors of human p97 ATPase; P55072; inhibition, % at 8 µM; recombinant p97 ATPase, Kinase-Glo ATP luminescence, 3 h; 220,000 compounds, 0.42% hits; in the data active means inhibition above about 15%
Redox H2O2 prof: compounds producing H2O2 with reducing agent – biochemical, NIH compound library profiling, artefact control for MLSCN library redox annotation, primary screen; DTT-dependent redox cycling H2O2, phenol red/HRP absorbance; 100% = 100 µM peroxide control, 0% = buffer; activation, % at 10 µM; 200,000 compounds, 0.03% hits;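 active means activation of at least 50% relative to the plate's high and low controls in the primary single-dose screen; inactive means activation below 50%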;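 further: compound incubated with DTT at 0.8 mM final as the reducing agent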
Mdm2 ligase inh: Mdm2 E3 ligase (human) inhibition; Q00987; cell-based MDM2 ubiquitination luciferase reporter, 2 h; 0 = plate control, 100 = twice control, blank-subtracted; signal enhancement, % at 5 µM; 210,000 compounds, 0.11% hits;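 active means signal enhancement of 30% or more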;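 further: luminescence tracks abundance of the self-degrading MDM2-luciferase fusion protein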
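Material: Stable MDM2–luciferase fusion reporter cells | Amount: 2000 cells seeded into each well | Dosing: One concentration, 5 µM, with 0.2% DMSO | Incubation: 4 h cell settling then 2 h compound exposure, 37 °C | Measured by: Luciferase luminescence | Read-out basis: % enhancement relative to plate controls after blank subtraction | Benchmarks: Control and blank well means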
PKD1 kinase inh: inhibitors of human PKD1 kinase. inhibition, % (concentration not given with the values). 200,000 compounds, 0.056% hits. PKD1 kinase fluorescence polarization assay. Q15139. AID 797; in the data active means inhibition above about 50%
Cl transport mod: modulates chloride dependent transport by human KCC2; 190,000 compounds, 2.2% hits; AID 1456; KCC2 cells, thallium flux FluoZin-2 fluorescence; B-score of Tl+ flux slope (higher = more flux/activation; lower = inhibition) at 10 µM;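 active means thallium flux slope and its plate-corrected score both differing from the plate sample mean at a set confidence after two filtering rounds, in either direction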;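 further: slope of fluorescence scaled to starting intensity during 10 to 20 s after thallium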
ROMK mod: human ROMK K+ channel modulation, primary screen; P48048; Tet-inducible ROMK, thallium flux fluorescence; actives lie on both sides; B-score at 10 µM; 130,000 compounds, 2% hits; AID 1918;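 active means signal ratio slope over the read window, or its plate-corrected B-score, at least 3 SD from the plate mean, either direction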;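 further: B-score of the F/F0 ratio slope over 7 to 12 s after thallium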
Target sequence (P48048 whole entry, looked up): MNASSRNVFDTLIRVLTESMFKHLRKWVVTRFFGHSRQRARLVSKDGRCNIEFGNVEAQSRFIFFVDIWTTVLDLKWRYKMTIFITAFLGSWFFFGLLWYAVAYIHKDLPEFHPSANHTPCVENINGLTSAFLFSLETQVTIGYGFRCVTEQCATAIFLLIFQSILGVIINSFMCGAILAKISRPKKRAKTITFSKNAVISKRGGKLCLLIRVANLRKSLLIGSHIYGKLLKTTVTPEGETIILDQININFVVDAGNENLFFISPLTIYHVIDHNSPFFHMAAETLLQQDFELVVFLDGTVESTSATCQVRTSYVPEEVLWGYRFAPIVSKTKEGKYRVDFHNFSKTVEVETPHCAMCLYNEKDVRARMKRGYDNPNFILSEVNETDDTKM
p97 inh conf: confirmation of human p97 ATPase inhibitors | 760 compounds, 44% hits | shares compounds with p97 ATPase inh | recombinant p97 ATPase, Kinase-Glo ATP luminescence | inhibition, % at 8 µM;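 active means percent inhibition of p97 ATPase above a set limit, the primary screen's mean plus 3 SD, cut at about 15% in these data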
Numbers stand for hits; . = inactive; / = no result given.

SMILES	p97 ATPase inh	Redox H2O2 prof	Mdm2 ligase inh	PKD1 kinase inh	Cl transport mod	ROMK mod	p97 inh conf
O=C(O)C1CSC(c2ccc(O)c([N+](=O)[O-])c2)N1 (stereo not given)	16	.	.	.	/	.	.
Cc1ccc(C(=O)NC(=C(Cl)Cl)S(=O)(=O)c2ccc(Cl)cc2)cc1	17	.	.	.	.	.	23
N#C/C(=C/c1ccco1)C(N)=S	27	/	.	/	.	.	.
COc1ccccc1N1CCN(Cc2cc(=O)n3ccsc3n2)CC1	16	.	.	.	.	/	.
CCOC(=O)c1nnn(-c2nonc2N)c1COc1c(C=O)cccc1OC	.	.	/	.	.	/	/
COc1cccc(C(C(=O)NC(C)(C)C)N(C(=O)CCC(=O)Nc2cc(C)on2)C2CC2)c1OC (stereo not given)	.	.	.	.	.	.	/
CCN1CNC(=S)N(c2ccccc2OC)C1	.	.	.	.	.	/	/
CC1CCc2nc(N)c(C#N)c(-c3cccnc3)c2C1 (stereo not given)	26	.	.	.	.	/	.
C/C(=N\NC(=O)c1ccccc1O)c1cccs1	.	.	.	.	.	.	/
COc1ccc(NC(=O)c2ccc(-n3nc(C)c[n+]3[O-])cc2)cc1	.	.	.	.	.	.	/
CC1=NN(Cc2ccccc2)C(=O)C1C(c1ccc(Cl)cc1)C(C#N)C#N (stereo not given)	18	.	.	.	.	.	.
COCc1cc(C)nc(SCC(=O)Oc2ccccc2)c1C#N	.	.	.	.	.	.	/
CCOC(=O)c1sc(NC(=O)c2c(C)nn(Cc3ccccc3)c2C)cc1C	20	.	.	.	.	.	.
Cc1nc2ccccc2n1CC(=O)NCCN1CCCC1	35	.	.	.	.	/	.
CCOc1ccccc1CN1C(=O)c2ccccc2C1C(=O)NC(C)CC (stereo not given)	19	.	.	.	/	.	.
COc1ccc(CN2C(=O)c3c(c(C)n(C)c3C)C2C(=O)NC2CCC(C)CC2)cc1 (stereo not given)	.	.	.	.	.	.	/
CCOc1ccc(/C=C2\SC(=S)N(CCC(=O)O)C2=O)cc1	.	/	.	/	.	/	/
CCS(=O)(=O)Nc1c(C(=O)O)[nH]c2ccccc12	20	.	.	.	.	/	.
COC(=O)c1ccccc1NC(=O)c1sc(N)nc1C	15	.	.	.	/	.	.
O=C(O)Cc1c[nH]c2cccc(O)c12	17	.	.	.	.	/	19
O=C(Nc1nnc(-c2cccs2)o1)c1ccco1	.	.	.	.	.	/	/
COc1ccc(CN=CC2=C(O)CC(C)(C)CC2=O)cc1	.	.	.	.	.	/	/
NNC(=O)c1csc(-c2ccccc2)n1	.	/	.	/	.	/	/
COc1ccc(/C=C/C(=O)c2cc(F)ccc2OC(=O)c2ccccc2C)cc1OC	.	.	.	.	.	/	/
CN1CCC(Oc2ccccc2Sc2ccccc2)CC1	.	.	.	.	.	.	/
SMILES	p97 ATPase inh	Redox H2O2 prof	Mdm2 ligase inh	PKD1 kinase inh	Cl transport mod	ROMK mod	p97 inh conf
Cc1cccc(C)c1NC(=O)CSCc1cccc(CSCC(=O)Nc2c(C)cccc2C)n1	16	.	.	.	.	.	.
Cc1cc(C)cc(Nc2nc3c(S(=O)(=O)c4ccccc4)nnn3c3ccccc23)c1	.	.	.	.	.	.	/
CC(=O)n1cc(N(C(=O)CCl)c2ccc([N+](=O)[O-])cc2)c2ccccc21	.	/	.	/	.	/	/
COc1cccc(CC(=O)Nc2ccccc2C(=O)N2CCOCC2)c1	.	.	.	.	.	.	/
Oc1ccc(Cl)cc1/C=C/c1ccc2cccc(O)c2n1	31	.	.	.	.	.	22
C=CCNc1ccc(N2C(=O)C3CCC(C)CC3C2=O)cc1[N+](=O)[O-] (stereo not given)	.	.	.	.	/	.	/
O=C(NC(=C(Cl)Cl)S(=O)(=O)c1ccc(Cl)cc1)c1ccccc1	25	/	.	/	.	.	27
COc1cc(/C=C2\COC/C(=C\c3ccc(O)c(OC)c3)C2=O)ccc1O	15	/	.	/	.	/	.
COCCCNc1nc2nonc2nc1N1CCN2CCCC2C1 (stereo not given)	16	/	.	/	.	/	.
COc1ccccc1/C=C/C(=O)N1CCCC1	.	.	.	.	.	.	/
CC1=Nc2ccccc2/C1=C/c1c(N)n2c(S(=O)(=O)CC(C)C)nsc2nc1=O	18	.	.	.	.	.	39
O=C(Nc1cccc(F)c1)c1c(O)c2cccc3c2n(c1=O)CCC3	18	.	.	.	/	.	.
CCOC(=O)N1CCN(S(=O)(=O)/C=C/c2ccccc2)CC1	.	.	.	.	.	.	/
CC(C)Sc1nc2ccc(N3C(=O)C4CCCCC4C3=O)cc2s1 (stereo not given)	.	.	.	.	.	.	/
CC1=Nc2ccccc2/C1=C/c1c(N)n2c(S(=O)(=O)C(C)C)nsc2nc1=O	22	.	.	.	.	.	36
COC(=O)Cc1c(C)nc2nc(-c3ccco3)[nH]n2c1=O	.	.	.	.	.	.	/
COc1ccccc1-c1cc(C(F)(F)F)nc(S(=O)(=O)CCCC(=O)NC(C)C)n1	.	.	.	.	.	.	/
CN1CCN(C(=O)c2cc(COc3ccc(F)cc3Cl)on2)CC1c1ccccc1 (stereo not given)	.	.	.	.	/	.	/
COc1ccc(-c2csc(NC(=O)c3cccc(S(=O)(=O)N4CCN(C)CC4)c3)n2)cc1	.	.	.	.	.	/	/
O=C(Nc1cccc(Cl)c1)N1CCN(c2ncccn2)CC1	.	.	.	.	.	/	/
Cc1csc(NC(=O)CSCC(=O)O)c1-c1nc2ccccc2s1	16	/	.	/	.	/	19
O=C(Cc1ccc(Cl)cc1)Nc1ccc(NC(=O)c2cccs2)cc1	15	.	.	.	.	.	.
Cc1ccc(-c2nc(Nc3ccc(N4CCOCC4)cc3)c3ccccc3n2)cc1	15	/	.	/	.	/	.
CN(Cc1ccccc1)c1nc2c(c(=O)n(C)c(=O)n2C)n1CCCc1ccccc1	.	.	.	.	/	.	/
O=C1/C(=C/c2c[nH]c3ccccc23)CCC/C1=C\c1c[nH]c2ccccc12	29	.	.	.	.	.	23
COc1cc(/C=C2/SC(=Nc3ccc(O)cc3)NC2=O)ccc1O	25	/	.	/	/	/	31
COc1ccc(/C=N/NC(=O)c2ccc(N)cc2)cc1Cn1cc([N+](=O)[O-])cn1	20	.	.	.	.	/	.
CN(C)/C=C/c1c([N+](=O)[O-])c2ccc(O)cc2n1-c1ccccc1	26	/	.	/	/	/	.
O=C(O[C@@H]1OC2COC(=O)c3cc(O)c(O)c(O)c3-c3c(cc(O)c(O)c3O)C(=O)O[C@@H]([C@H]1O)[C@@H]2O)c1cc(O)c(O)c(O)c1	38	.	/	.	.	.	60
CCN(CC)c1cc(C)c2cc(NC(=O)CNC(C)=O)ccc2n1	25	.	.	.	/	.	.
